{
  "source": "paper PMC3207488",
  "about": "(Bioorganic & medicinal chemistry, 2011)",
  "key": {"[1]": {"system": "TNF-α-induced NFκB activity", "test": "NFκB luciferase assay", "type": "cell-based, human", "conditions": "for inhibition at 50 µM: HEK293, read-out: NFκB % inhib.; for NFκB % inhib.: 50 μM", "method_in_brief": "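HEK293 line carrying a chromosomally integrated luciferase reporter driven by the NFκB response element. Cells incubated 6 h with TNFα plus test compound, then luciferase activity read. Inhibition expressed as % relative to TNFα-treated control. IC50 from dose-response of five serial dilutions, mean of two experiments.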"}, "[2]": {"molecular_target": "T1, aromatase (CYP19) (Homo sapiens, UniProt P11511)", "T1 sequence (P11511 1-503)": "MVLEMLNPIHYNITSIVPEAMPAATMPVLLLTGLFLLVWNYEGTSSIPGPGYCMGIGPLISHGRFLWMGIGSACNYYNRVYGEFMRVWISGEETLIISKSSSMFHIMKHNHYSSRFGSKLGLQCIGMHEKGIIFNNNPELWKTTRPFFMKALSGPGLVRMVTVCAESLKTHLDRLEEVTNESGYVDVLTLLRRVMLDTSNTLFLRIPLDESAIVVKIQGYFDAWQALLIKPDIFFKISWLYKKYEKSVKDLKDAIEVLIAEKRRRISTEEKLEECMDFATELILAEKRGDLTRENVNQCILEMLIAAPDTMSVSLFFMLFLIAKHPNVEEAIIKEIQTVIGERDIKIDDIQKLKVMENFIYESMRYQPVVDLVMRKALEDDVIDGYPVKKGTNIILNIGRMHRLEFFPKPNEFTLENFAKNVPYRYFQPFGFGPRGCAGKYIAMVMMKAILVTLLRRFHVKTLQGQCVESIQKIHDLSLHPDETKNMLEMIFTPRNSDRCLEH", "test": "Aromatase assay", "type": "biochemical", "conditions": "for inhibition at 50 µM: read-out: Aromatase % inhib., 50 μM; for inhibition at 50 µM / Aromatase % inhib.: vs vehicle-treated controls; for Aromatase % inhib.: 50 μM"}, "[3]": {"system": "various human cancer cell lines", "conditions": "natural callophycin A; cited from earlier work"}, "[4]": {"system": "MCF7 breast cancer cells", "test": "SRB assay: MCF7 cell proliferation", "type": "cell-based", "conditions": "for SRB assay % surv.: MCF7 cells, 72 h; for viability at 50 µM: Homo sapiens, MCF7, 72 h, read-out: SRB assay % surv.", "method_in_brief": "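MCF7 cells (1 × 10^4 per well) plated with test compound, 72 h at 37°C, 5% CO2. Fixed in 10% TCA for 30 min, stained with 0.4% SRB in 1% acetic acid for 30 min, then washed with 1% acetic acid. Bound dye dissolved in 10 mM Tris (pH 10.0) and A515 read. Survival given as % of vehicle-treated controls.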"}, "[5]": {"system": "Human embryonic kidney cells 293", "test": "Cell survival in the NFκB assay", "type": "cell-based", "conditions": "for NFκB % surv.: 50 μM, 293 cells; for viability at 50 µM: Homo sapiens, HEK293, 6 h, read-out: NFκB % surv."}, "[6]": {"system": "nitric oxide (NO) production in LPS-stimulated RAW 264.7 murine macrophage cells", "test": "Nitrite assay: NO production in LPS-stimulated RAW 264.7 cells", "type": "cell-based"}, "[7]": {"system": "quinone reductase 1 (QR1)", "test": "QR1 induction in cell culture", "type": "cell-based, murine", "conditions": "50 μM; Hepa 1c1c7 cells", "method_in_brief": "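Hepa 1c1c7 murine hepatoma cells. QR1 measured by NADPH-dependent, menadiol-mediated reduction of MTT to blue formazan, with protein determined by crystal violet staining of identical plates. Specific activity given as nmol formazan/mg protein/min. IR is the ratio of treated to DMSO-control specific activity. CD (concentration doubling activity) derived by dose-response for IR >2.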"}, "[8]": {"system": "RAW 264.7 cells", "test": "Cell survival in the nitrite assay", "type": "cell-based, murine", "conditions": "for Nitrite assay % surv.: 50 μM, RAW 264.7 cells; for viability at 50 µM: Mus musculus, RAW264.7, 20 h, read-out: Nitrite assay % surv.", "method_in_brief": "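RAW 264.7 cells held 24 h at 37°C, 5% CO2, then given serially diluted test compound for 15 min. LPS (1 μg/mL) or no LPS added for a further 20 h. Viability assessed by SRB protein staining under the same conditions as the nitrite assay, as % survival versus vehicle-treated controls.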"}, "[9]": {"system": "Hepa 1c1c7 murine hepatoma cells", "test": "Cell survival in the QR1 assay", "type": "cell-based", "conditions": "for QR1 % surv.: 50 μM, cell survival in comparison with vehicle-treated controls; for viability at 50 µM: Mus musculus, Hepa-1c1c7, read-out: QR1 % surv."}},
  "note": "Where two headings read alike, the source gives them in different places.",
  "data": [
    {"compound": "O=C(O)[C@H]1Cc2c([nH]c3ccccc23)CN1", "note": "[Compound 1b, 1,2,3,4-tetrahydro-β-carboline-3-carboxylic acid]", "values": [
      {"measurement": "inhibition at 50 µM", "setting": "[1]; Homo sapiens", "value": -72.5, "unit": "%"}
    ]},
    {"compound": "O=C(O)[C@@H]1Cc2c([nH]c3ccccc23)CN1Cc1ccc(O)cc1", "note": "[Compound 12a, (S)-Callophycin A]", "values": [
      {"measurement": "inhibition at 50 µM", "setting": "[2]", "value": "> 50", "unit": "%"}
    ]},
    {"compound": "O=C(O)C1Cc2c([nH]c3ccccc23)CN1Cc1ccc(O)cc1", "note": "(stereo not shown) [callophycin A, Callophycin A]", "values": [
      {"measurement": "antiproliferative effects", "setting": "[3]", "value": "low micromolar concentrations"},
      {"measurement": "inhibition of MCF7 cell proliferation (in words)", "setting": "[4]; 50 μM", "value": "didn’t show the inhibitory activity"}
    ]},
    {"compound": "(R)-2-Isobutyl 3-methyl 3,4-dihydro-1H-pyrido[3,4-b]indole-2,3(9H)-dicarboxylate [Compound 3d]", "values": [
      {"measurement": "NFκB % surv.", "setting": "[5]", "value": 112.3, "unit": "%"},
      {"measurement": "IC50", "setting": "[6]; read-out: Nitrite assay IC50", "value": 2.8, "unit": "µM"},
      {"measurement": "NFκB % inhib.", "setting": "[1]; TNFα-treated 293 cells", "value": 91.6, "unit": "%"},
      {"measurement": "IC50", "setting": "[1]; read-out: NFκB IC50, TNFα-treated 293 cells", "value": 4.8, "unit": "µM"},
      {"measurement": "QR1 IR (induction ratio)", "setting": "[7]", "value": 1.1},
      {"measurement": "Nitrite assay % surv.", "setting": "[8]", "value": 92.6, "unit": "%"},
      {"measurement": "QR1 % surv.", "setting": "[9]", "value": 78.8, "unit": "%"},
      {"measurement": "SRB assay % surv.", "setting": "[4]; 50 μM", "value": 72.0, "unit": "%"},
      {"measurement": "Aromatase % inhib.", "setting": "[2]", "value": 31.7, "unit": "%"}
    ]},
    {"compound": "CC(C)COC(=O)N1Cc2[nH]c3ccccc3c2C[C@H]1C(=O)O", "note": "[Compound 7b, (S)-2-(Isobutoxycarbonyl)-2,3,4,9-tetrahydro-1H-pyrido[3,4-b]indole-3-carboxylic acid]", "values": [
      {"measurement": "viability at 50 µM", "setting": "[5]", "value": 138, "unit": "%"},
      {"measurement": "inhibition at 50 µM", "setting": "[1]; Homo sapiens", "value": 42.6, "unit": "%"},
      {"measurement": "QR1 IR (induction ratio)", "setting": "[7]", "value": 1.8},
      {"measurement": "viability at 50 µM", "setting": "[8]", "value": 137, "unit": "%"},
      {"measurement": "viability at 50 µM", "setting": "[9]", "value": 94.2, "unit": "%"},
      {"measurement": "viability at 50 µM", "setting": "[4]", "value": 105, "unit": "%"},
      {"measurement": "IC50", "setting": "[2]", "value": 72, "unit": "µM"},
      {"measurement": "inhibition at 50 µM", "setting": "[2]", "value": 40, "unit": "%"}
    ]},
    {"compound": "C=CCOC(=O)N1Cc2[nH]c3ccccc3c2C[C@H]1C(=O)OC", "note": "[Compound 3a, (S)-2-Allyl 3-methyl 3,4-dihydro-1H-pyrido[3,4-b]indole-2,3(9H)-dicarboxylate]", "values": [
      {"measurement": "inhibition at 50 µM", "setting": "[2]", "value": "> 50", "unit": "%"}
    ]},
    {"compound": "COC(=O)[C@@H]1Cc2c([nH]c3ccccc23)CN1C(=O)NC(C)C", "note": "[Compound 6b, (S)-Methyl 2-(isopropylcarbamoyl)-2,3,4,9-tetrahydro-1H-pyrido[3,4-b]indole-3-carboxylate]", "values": [
      {"measurement": "inhibition at 50 µM", "setting": "[2]", "value": "> 50", "unit": "%"}
    ]},
    {"compound": "COC(=O)[C@@H]1Cc2c([nH]c3ccccc23)CN1C(=O)OCC(C)C", "note": "[Compound 3b, (S)-2-Isobutyl 3-methyl 3,4-dihydro-1H-pyrido[3,4-b]indole-2,3(9H)-dicarboxylate]", "values": [
      {"measurement": "viability at 50 µM", "setting": "[5]", "value": 95.6, "unit": "%"},
      {"measurement": "inhibition at 50 µM", "setting": "[1]; Homo sapiens", "value": 59.8, "unit": "%"},
      {"measurement": "IC50", "setting": "[1]; Homo sapiens, HEK293, read-out: NFκB IC50", "value": 16.2, "unit": "µM"},
      {"measurement": "QR1 IR (induction ratio)", "setting": "[7]", "value": 1.7},
      {"measurement": "viability at 50 µM", "setting": "[8]", "value": 105, "unit": "%"},
      {"measurement": "viability at 50 µM", "setting": "[9]", "value": 88.3, "unit": "%"},
      {"measurement": "viability at 50 µM", "setting": "[4]", "value": 76.7, "unit": "%"},
      {"measurement": "IC50", "setting": "[2]", "value": 64.5, "unit": "µM"},
      {"measurement": "inhibition at 50 µM", "setting": "[2]", "value": 41.5, "unit": "%"}
    ]},
    {"compound": "(R)-2-(Isobutoxycarbonyl)-2,3,4,9-tetrahydro-1H-pyrido[3,4-b]indole-3-carboxylic acid [Compound 7d]", "values": [
      {"measurement": "NFκB % surv.", "setting": "[5]", "value": 264.3, "unit": "%"},
      {"measurement": "Nitrite assay % inhib.", "setting": "[6]; 50 μM", "value": 1.5, "unit": "%"},
      {"measurement": "NFκB % inhib.", "setting": "[1]; TNFα-treated 293 cells", "value": 46.1, "unit": "%"},
      {"measurement": "QR1 IR (induction ratio)", "setting": "[7]", "value": 1.5},
      {"measurement": "Nitrite assay % surv.", "setting": "[8]", "value": 134.4, "unit": "%"},
      {"measurement": "QR1 % surv.", "setting": "[9]", "value": 87.5, "unit": "%"},
      {"measurement": "SRB assay % surv.", "setting": "[4]; 50 μM", "value": 97.4, "unit": "%"},
      {"measurement": "Aromatase % inhib.", "setting": "[2]", "value": 36.3, "unit": "%"}
    ]}
  ]
}
